# Dynein cargo inh = inhibitors of GR-EGFP nuclear translocation, primary screen, dynein cargo transport inhibitor project, imaging, high-content, 3617.4 mouse cells | test concentration mostly 20 µM; stimulated with dexamethasone, 1 µM; stronger effect = lower value | z-score, hits read low | actives 0.47% (n = 220,000);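 active = plate z-score of nuclear minus cytoplasmic receptor signal below a set negative limit, without overly bright fluorescence or cell loss, cut at about -3.5 in these data, passing the limit was not always enough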;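 also: z-score of nuclear minus cytoplasmic ring GR-EGFP intensity difference per well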
#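 Also added: dexamethasone, 1.0 µM final. Medium: tet-free, stripped-serum medium. Detection: fixed, Hoechst-stained cells imaged at 10x for EGFP. Read-out: nuclear-to-cytoplasmic GR-EGFP distribution per well. Times: induction 48 h, compound 1 h, agonist 30 min.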
# T cruzi repl = inhibitors of intracellular T. cruzi growth, primary screen, luminescence, NIH3T3 host cells; T. cruzi beta-gal in NIH3T3, 90 h; inhibition, % (test concentration not listed); actives 1.4% (n = 300,000); AID 1885, 2009;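 active = mean inhibition across valid replicates above about 55%, limit read from the data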;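 also: signal also drops with host cell toxicity which is not excluded here; 0% = plate median of DMSO wells and 100% = zero luminescence signal; higher percent means less beta-gal luminescence so fewer parasites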
#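 System – NIH/3T3 host cells with β-galactosidase reporter T. cruzi · Doses – single 50 nL compound addition per well in DMSO · Reagent – 5000 T. cruzi trypomastigotes/well · Medium – Low-serum DMEM with 2% FBS · Timing – ≥90 h infection period, 3 h prior cell attachment · Evaluation – parasite load inhibition, % · Technique – GalScreen luminescence, 60 min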
# UPR XBP1 act = activators of adaptive XBP1 UPR arm, primary screen, cell-based, CHO-XBP1 luciferase reporter, luminescence, uHTS | activation, % at 20 µM | actives 0.33% (n = 330,000) | IRE1-XBP1 UPR activation; percent of tunicamycin response, DMSO as zero;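 active = versus positive control, 20 µM dose yields 30% or more activation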;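 also: 100% = tunicamycin at 10 µg/mL and 0% = DMSO only wells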
#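 incubation = overnight seeding at 37 °C, 6 h compound treatment at 37 °C | assay system = CHO-XBP1 cells stably carrying IRE1-XBP1-driven luciferase reporter | input = 1000 cells per well | detection = luciferase luminescence | dosing = single point, 20 µM final compound, 1% DMSO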
# CHOP inh = inhibitors of CHOP promoter induction, primary screen, cell-based, unfolded protein response, luciferase reporter; actives 3.8% (n = 220,000); CHO-K1 CHOP-promoter luciferase, tunicamycin-induced, 15-18 h; inhibition, % at 10 µM;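 active = compounds that reduced the stress-induced luciferase reporter signal by more than about 70% of percent inhibition, limit read from the data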;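 also: 0% = tunicamycin plus vehicle and 100% = wells without tunicamycin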
# Lmaj promast = Leishmania major promastigote growth inhibition, primary screen; Leishmania major promastigotes, resazurin fluorescence viability; inhibition, % at 10 µM; actives 9% (n = 200,000); AID 1063, 2008; in the data active = inhibition above about 50%;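 also: promastigotes grown with compound for 44 hours at 28 °C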
# CHOP UPR activ = activators of apoptotic CHOP UPR arm, primary screen, cell-based, CHO-CHOP luciferase reporter, luminescence, uHTS | UPR activation; percent of tunicamycin response over DMSO baseline | activation, % at 10 µM | actives 0.34% (n = 330,000) | AID 449763, 2010;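 active = at 10 µM dose, activation of 40% or more, normalized to positive control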;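 also: 100% = tunicamycin at 10 µg/mL and 0% = DMSO alone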
#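 System: CHO CHOP reporter cells. Amount: 500 cells per well. Buffer or medium: F12 medium, 10% FBS. Compound dosing: one dose, 10 µM in 0.5% DMSO. Incubation: 6 h compound exposure at 37 °C after overnight seeding. Technique: Steady-Glo luciferase luminescence. Benchmarks: tunicamycin and DMSO controls.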
# Numbers without * were called inactive; ? = inconclusive; / = not tested or not shown. The full list was thinned out, with hits kept by preference.
SMILES,Dynein cargo inh,T cruzi repl,UPR XBP1 act,CHOP inh,Lmaj promast,CHOP UPR activ
CCN(CC(=O)NCc1ccc(F)cc1)C(=O)C1CCN(S(=O)(=O)c2ccc(C(C)C)cc2)CC1,/,/,-1.5,/,/,-2.1
COc1ccc(-n2c(COc3cccc4ccccc34)nnc2SCC(=O)NCc2ccco2)cc1,0.653,18.5,-1.8,50.2,98.4*,3.4
CC[C@@]1(C(=O)OC)N[C@H](CN(C)S(=O)(=O)c2ccc(-c3ccccc3)cc2)[C@@H]2C(=O)N(Cc3ccccc3)C(=O)[C@@H]21,/,/,-2.0,/,/,0.2
CCn1c(=O)c(C(=O)NNS(=O)(=O)c2ccc(Cl)cc2)c(O)c2ccccc21,-0.0549,-2.4,0.2,84.4*,-7.1,-1.3
CCC1CCCCN1C(=O)CSc1nc2ccsc2c(=O)n1Cc1ccccc1 (stereo unspecified),-0.964,22.4,1.1,7.9,58.2*,0.1
COc1ccc(C(=O)Nc2cc(C)c3c(=O)oc4ccccc4c3n2)cc1,-0.921,-2.1,0.8,88.3*,-3.1,-1.5
CCc1c(C(=O)Nc2ccc(OC)c(Cl)c2)[nH]c(C)c1C(C)=O,0.77,29.5,-0.2,85.7*,24.0,-0.9
COC(=O)c1cccc(-c2ccc(C(c3c(C)[nH][nH]c3=O)c3c(C)[nH][nH]c3=O)o2)c1,-0.765,7.4,2.8,-6.3,92.4*,-0.9
CCN(CC)CCNC(=O)c1ccc(NC(=O)c2cn(-c3ccc(F)cc3)nc2-c2cccc(OC)c2)cc1,/,65.0*,-0.7,/,/,6.2
O=C(CCCCCNC(=O)N1CCn2c1nc1ccccc12)NCCc1ccccc1,/,14.7,0.2,/,/,-1.5
Cc1ccccc1Cn1cnc2c(cnn2C(C)(C)C)c1=O,0.113,17.2,-0.8,-19.6,59.0*,-1.3
O=C(Nc1ccc(F)cc1)NC1(C(=O)NCc2ccco2)CCCCC1,0.122,-18.2,3.0,-4.1,82.4*,-1.1
Cc1ccc(S(=O)(=O)N(C)C)cc1NC(=O)COC(=O)c1ccc2ccccc2n1,/,/,-1.3,/,/,-0.3
Cc1ccc(N2C(=O)CC(Sc3nc4ccccc4o3)C2=O)cc1Cl (stereo unspecified),-0.00245,69.5*,-6.9,7.7,-4.9,29.4
CCOc1cc(N2CCOCC2)c(OCC)cc1NC(=O)CN1C(=O)NC2(CCCCC2C)C1=O (stereo unspecified),/,/,-0.7,/,/,-0.1
CCOc1ccc(CCNC(=O)COC(=O)c2ccc3c(c2)OCCO3)cc1OCC,/,-6.6,-3.1,/,/,0.6
O=C(c1ccc(CN2CCOCC2)cc1)N1CCC(Cc2ccccc2)CC1,1.84,18.1,-1.6,10.0,87.4*,-0.3
O=C(c1cccs1)N1CCN(C2CCN(Cc3ccccc3)CC2)CC1,1.23,20.3,-1.0,-3.1,90.9*,-2.0
Nc1ccccc1Nc1cc(-c2ccccc2)nn1-c1ccccc1,-0.51,54.7*,0.2,34.6,27.9,3.0
CC(=O)NC(=S)Nc1ccccc1C(=O)NC1CCCCC1,0.675,-7.2,-0.5,-29.5,19.2,-1.0
Cc1cc(=O)oc2cc(OC(C)C(=O)NC3(C#N)CCCCC3)ccc12 (stereo unspecified),/,/,-0.3,/,/,-0.5
CC(C)CCN1CCN(Cc2ccoc2)CC1CCO (stereo unspecified),0.146,-1.3,-4.7,6.7,/,0.9
CN1CCN(C(=O)c2ccc3ccccc3c2)CC1,-0.645,5.6,1.9,-30.9,87.0*,-1.2
CC(C)c1cc(C(=O)Nc2cc(Br)ccc2O)no1,-0.455,-5.9,3.1,78.1*,-5.7,2.5
CC(C)N(C)NC(=S)Nc1ccccc1,1.06,-12.4,0.1,49.4,62.5*,0.6
SMILES,Dynein cargo inh,T cruzi repl,UPR XBP1 act,CHOP inh,Lmaj promast,CHOP UPR activ
Fc1ccc(Oc2cc(N3CCOCC3)nc(-c3ccccc3)n2)c(F)c1,-0.149,26.9,-5.2,87.0*,-6.7,-0.9
NNc1ncnc2scc(-c3ccc(Cl)cc3)c12,0.726,-6.3,-1.7,17.3,68.3*,0.5
Cc1ccc(C)c(NS(=O)(=O)c2cc(C(=O)NCC3CCCO3)ccc2C)c1 (stereo unspecified),/,13.3,-2.9,/,/,0.0
O=c1c2cc(Cl)ccc2[nH]c(=S)n1Cc1cccs1,0.263,3.5,0.6,97.4*,18.9,1.2
CC(C)C(NC(=O)c1ccc2c(c1)OCCO2)c1nc2ccccc2[nH]1 (stereo unspecified),/,-3.5,-2.2,/,/,-1.2
Cc1ccc(C(=O)CSc2nnc(N)s2)c(C)c1,-0.222,-6.0,-1.3,0.2,-4.1,3.1
O=C(Nc1nnc(C2=COCCO2)o1)c1ccc([N+](=O)[O-])cc1,/,-14.0,-2.6,/,/,0.1
O=C(CCN1CCOCC1)NNC(=S)NC(=O)c1ccc(Br)cc1,1.44,8.6,-2.1,41.1,-4.8,0.8
O=C(Nc1cc(C(F)(F)F)ccc1Cl)C(NCc1ccccc1)c1ccccc1 (stereo unspecified),0.353,19.9,-0.2,33.3,92.4*,1.4
COc1ccc(C2C3=C(CC(C)(C)CC3=O)Nc3cc4c(cc32)OCO4)cc1 (stereo unspecified),0.297,13.9,-1.2,30.0,98.9*,1.0
COc1ccc(NC(=S)NNC(=O)CNc2ccc(Cl)cc2)cc1,-0.436,-9.4,-0.1,30.7,-16.0,-0.8
COc1ccc(-n2nc(C(=O)Nc3nc4ccc(OC)cc4s3)c3ccccc3c2=O)c(OC)c1,0.0568,-11.3,2.7,87.9*,-4.4,-2.1
COc1ccc(Cl)cc1NC(=O)CN(C)C(=O)c1ccc(COc2ccccc2)cc1,/,1.8,-3.0,/,/,0.8
CC1CC(C)(C)Nc2ccc(OC(=O)c3ccco3)cc21 (stereo unspecified),-2.77,10.7,-13.5,38.1,98.4*,-0.2
CCCCCCSc1cccc(-c2nc3ccc(Cl)cn3c2NCc2ccccc2)c1,/,37.6,-1.7,/,/,1.5
CCCNC(=O)COC(=O)CCC(=O)c1cccs1,-0.119,15.8,-2.5,15.2,57.4*,-0.6
N#Cc1ccc(-c2ccc(F)cc2)nc1Oc1ccc(F)cc1,-0.374,-0.7,-1.9,81.3*,-4.1,-1.1
CN(/N=C/c1ccc(O)cc1O)c1nc(-c2ccccc2)cc(-c2ccccc2)n1,1.27,?,17.0,53.9,63.9*,5.8
COc1ccc(CSc2nncn2C)cc1[N+](=O)[O-],-0.834,-21.1,-2.3,-2.6,52.4*,-1.0
Cc1ccc(NC(=O)Cc2csc(-c3ccccc3)n2)cc1F,-0.116,-7.4,1.1,32.7,4.3,0.8
COc1cc2c(cc1OC)CN(C(=O)c1cc(S(=O)(=O)N3CCOCC3)c(Cl)cc1Cl)CC2,/,-12.5,-4.4,/,/,1.3
COc1cccc(C(=O)N2CCN(Cc3ccccc3Br)CC2)c1,/,-5.1,-0.3,/,/,2.7
O=C(O)CCCN1C(=O)/C(=C/c2cn(-c3ccccc3)nc2-c2cccs2)SC1=S,0.514,34.8,/,85.2*,-5.5,/
